High-throughput results deposited in PubChem by several laboratories.
This is a sample that favours compounds with a hit; in the whole collection about 5.8% have one here.
PLK1 inh = human PLK1 kinase inhibitors, primary screen, biochemical, TR-FRET. Serine/threonine-protein kinase PLK1 (Homo sapiens), P53350. 97,000 tested, 0.53% active. inhibition, % at 10 µM. recombinant PLK1 kinase, TR-FRET peptide phosphorylation. AID 619, 2007;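 active means inhibition of 50% or more in the single-concentration screen; inactive means inhibition below 50%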;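 further: 0% = DMSO max control and 100% = H-89 dihydrochloride min control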
Target sequence (P53350 whole entry, looked up): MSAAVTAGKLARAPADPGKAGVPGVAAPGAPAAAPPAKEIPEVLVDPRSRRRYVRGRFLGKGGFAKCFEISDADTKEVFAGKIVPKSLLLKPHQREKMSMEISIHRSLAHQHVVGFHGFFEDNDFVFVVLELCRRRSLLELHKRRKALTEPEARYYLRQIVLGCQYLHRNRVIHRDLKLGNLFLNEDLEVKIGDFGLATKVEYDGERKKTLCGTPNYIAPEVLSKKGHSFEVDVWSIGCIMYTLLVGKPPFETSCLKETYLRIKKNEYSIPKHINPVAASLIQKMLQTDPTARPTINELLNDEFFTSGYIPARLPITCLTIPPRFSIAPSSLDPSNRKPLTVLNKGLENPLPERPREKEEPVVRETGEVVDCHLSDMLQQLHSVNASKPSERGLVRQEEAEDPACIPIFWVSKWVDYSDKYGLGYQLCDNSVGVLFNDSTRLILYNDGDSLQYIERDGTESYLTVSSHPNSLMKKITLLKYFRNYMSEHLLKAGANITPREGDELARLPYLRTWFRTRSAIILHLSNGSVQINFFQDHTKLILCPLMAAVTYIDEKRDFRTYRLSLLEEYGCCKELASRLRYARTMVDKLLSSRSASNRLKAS
Pyk2 oligo antag = antagonists of Pyk2 self-association, primary screen, Q293 cells, FERM NanoBiT luminescence, HTS. Protein-tyrosine kinase 2-beta (Homo sapiens), Q14289. hits give low values. z-score (the deposit names both 25 µM and 10 µM). 99,000 tested, 0.83% active. AID 1347419, 2020;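 active means Z-score of -3 or lower, scaled per plate to the spread of control and sample wells; inactive means z-score above -3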;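 further: negative z-score means lost luminescence so less FERM oligomerization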
Cav3 T inh = Cav3.2 calcium influx blockers – cell-based, Fluo-4 calcium fluorescence, FDSS, MLSMR library, primary screen; Voltage-dependent T-type calcium channel subunit alpha-1H (Homo sapiens), O95180; Cav3.2-expressing cells; hits give low values; B-score at 10 µM; 100,000 tested, 4% active;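 active means single-dose well whose peak fluorescence ratio is a statistical outlier from its plate by either plate-standardised score or position-corrected B-score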
FAK blocker = FAK kinase inhibitors, primary screen, biochemical; biochemical FAK kinase activity assay; 97,000 tested, 0.84% active; inhibition, %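 (tested at 7 µM)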; Focal adhesion kinase 1 (Homo sapiens), Q05397; in the data active means inhibition above about 19%;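 further: 0% = DMSO and 100% = reference compound high control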
HIV Rev-RRE inh = HIV-1 Rev-RRE binding inhibitors, primary screen, biochemical, FRET, protein-RNA interaction. 97,000 tested, 0.79% active. Rev peptide-RRE RNA binding. AID 704, 2007. P05866. inhibition, % at 8 µM;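 active means inhibition above the screen-wide mean plus 3 SD, cut at about 35% in these data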;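 further: 0% = median DMSO wells and 100% = median Neomycin B control wells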
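Test system – labelled RRE RNA duplex and labelled Rev peptide · Reagent – labelled Rev peptide · Doses – one concentration, 8 µM nominal · Incubation – 5 + 15 min at 25 °C · Signal – FRET fluorescence readout · Read-out basis – % inhibition of FRET ratio versus controls · Control set – DMSO wells as 0% and neomycin B wells as 100% inhibition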
PLK1 PBD inh = Plk1 polo box domain binding inhibitors, primary screen, biochemical, fluorescence polarization; Plk1 PBD phosphopeptide binding; inhibition, %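 (tested at about 20 µM)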; AID 693, 2007; 97,000 tested, 0.13% active; in the data active means inhibition above about 34%, passing the limit was not always enough
* = called active by the depositor; . = no result shown; [ ] = another dose, or the depositor's remark.

SMILES	PLK1 inh	Pyk2 oligo antag	Cav3 T inh	FAK blocker	HIV Rev-RRE inh	PLK1 PBD inh
CCOC(=O)c1ccc(NC(=O)C2CCN(S(=O)(=O)CC)CC2)cc1	-4	0.73	0.82	2	4	0
CNC(=S)N1N=C(c2ccc(OC)cc2)CC1c1ccc(N(C)C)cc1 (stereo unspecified)	-15	-0.2	-4.1	7	5	-5
CCOC(=O)c1ccc(-c2c(C(=O)OCC)oc3cc(O)c(CC)cc3c2=O)o1	-2	-3.7*	-0.83	4	2	0
CCCCSc1ncc(C(=O)OCC)c(N)n1	-6	-0.74	-4.6*	0	10	14
CCc1ccc(NC(=O)CSc2nnc(Cc3cccn3C)n2-c2ccc(OC)cc2)cc1	-12	.	-5.4*	-2	-8	26
O=C(NCc1ccc2c(c1)OCO2)C1CC(c2ccc(Cl)cc2)=NO1 (stereo unspecified)	-3	1.1	-5.6*	4	5	-25
Cc1ccc(N(C(=O)C2CCC(=O)N2)C2(C(=O)NC3CCCC3)CCCCC2)cc1 (stereo unspecified)	-7	0.71	-0.18	-1	-2	-21
CC1=NN(/C(=N\c2nnc(C)s2)Nc2ccc(C(C)(C)C)cc2)[C@H](c2ccc(C)cc2)S1	-8	-0.61	-5.6*	12	0	-2
CN1CCN(c2ccc(Cl)cc2NC(=O)C2COc3ccccc3O2)CC1 (stereo unspecified)	.	-0.87	-4.5*	.	.	.
COc1ccc(OC)c(S(=O)(=O)N2CCC(C(=O)Nc3cccc(C)c3C)CC2)c1	-2	0.63	0.31	-2	-1	2
O=c1nccc(NCc2ccco2)[nH]1	.	0.98	-0.24	.	.	.
CCN(CC)S(=O)(=O)c1ccc(NC(=O)Cn2c(=O)sc3ccccc32)cc1	-16	-0.5	-6.1*	0	13	12
COc1ccc(-c2nnc(SC(C)C(=O)Nc3c(C)n(C)n(-c4ccccc4)c3=O)o2)cc1 (stereo unspecified)	-4	7	-0.093	-4	6	-9
CN(C)c1ncc(C2=C(Cl)C(=O)C(N3CCCC3)=C(Cl)C2=O)s1	29	-0.06	0.21	39*	4	12
Cc1cccc(-c2nc(CN3CCCC(C(=O)NC4CCCCCC4)C3)c(C)o2)c1 (stereo unspecified)	-1	-0.73	-6.9*	2	-3	12
Cn1cccc1/C=C1\CC(C(C)(C)C)C/C(=C\c2cccn2C)C1=O (stereo unspecified)	-9	0.34	-9.1*	0	125*[fluorescence artefact?]	-87
O=C(/C=C/c1cccs1)NC(=S)NNC(=O)Cc1cccs1	-10	-0.09	-4.2*	-1	0	18
CCCCCCNC(=O)c1cc(-c2ccco2)nc2ccccc12	-10	0.04	-2	20*	3	-1
CCc1c(C)c2cc(Cl)c(O)c(CN3CCCCC3)c2oc1=O	-2	1.1	0.06	-2	4	-8
N#CC1=C2SCN(c3ccccc3)CN2C(=O)CC1c1cccs1 (stereo unspecified)	-9	-0.52	-0.0038	5	2	-9
Nc1nc(CN2CCN(c3ccccc3F)CC2)nc(Nc2ccccc2)n1	-7	0.35	-1.2	1	8	-8
COc1ccc(N(CC(=O)Nc2cccc(SC)c2)S(C)(=O)=O)cc1Cl	-6	-1.9	-5.9*	2	7	8
COc1ccc(N(C)C(=O)c2ccc3nc(-c4ccccc4)c(-c4ccccc4)nc3c2)cc1	-15	-2.7	-8.8*	3	-4	2
O=C(CN(C(=O)CNS(=O)(=O)c1ccccc1)C1CCCC1)NCc1ccco1	.	0.46	-0.33	.	.	.
CCC(C)C(=O)Nc1cc(C(=O)OC)cc(C(=O)OC)c1 (stereo unspecified)	3	-1.7	1.7	-5	4	3
SMILES	PLK1 inh	Pyk2 oligo antag	Cav3 T inh	FAK blocker	HIV Rev-RRE inh	PLK1 PBD inh
CC(C)n1c(CCC(=O)O)ccc1-c1ccccc1	-12	.	1.1	-8	1	-7
CC(C)COP(=O)(c1ccc(N(C)C)cc1)C(O)c1ccccc1F (stereo unspecified)	-13	0.12	-0.96	0	0	5
COc1ccc(CNc2nc(NCc3ccc(OC)c(OC)c3)n(C(=O)c3cccs3)n2)cc1OC	-14	-3.4*	-0.13	4	-4	-18
CCOC(=O)c1sc(/N=C/c2c(C)[nH]n(-c3ccccc3)c2=O)c(C#N)c1C	-8	.	.	-2	70*	-89
COc1ccc(-c2cc(N)n(S(=O)(=O)c3c(F)c(F)c(F)c(F)c3F)n2)cc1OC	-5	-1.6	-1.4	-8	11	14
CCOC(=O)C1=C(C)N=C2SC(C)C(=O)N2C1/C=C/c1ccccc1OC (stereo unspecified)	2	0.77	-5.2*	-2	11	-10
Fc1ccc(NC(=S)Nc2ccc(F)c(Cl)c2)cc1Cl	-5	-1.6	-4.1*	0	-5	-17
O=S(=O)(c1ccc2c(c1)OCCO2)N1CCC(c2nc3ccc(Cl)cc3[nH]2)CC1	2	-3.4*	-2.4	3	23	6
CC(C)(C)c1cc(C(C)(C)C)cc(S(=O)(=O)CCc2ccccn2)c1	-9	-0.45	-6.9*	-2	3	-14
O=C1NC(c2ccccc2)=C(c2nc3ccccc3s2)C(c2ccc(F)cc2)N1 (stereo unspecified)	-10	-3.2*	-5.1	-8	3	2
CC1CCCN(S(=O)(=O)c2ccc(NC(=O)CCN3C(=O)c4ccccc4C3=O)cc2)C1 (stereo unspecified)	-10	-1.1	.	3	6	2
CCOc1cc(CNc2ccc(N(C)C)cc2)cc(Br)c1OCC(=O)NC(C)(C)C	-7	0.36	-0.77	5	-18	-6
O=c1cc(O)nc(SCc2ccc(Cl)cc2)[nH]1	-6	-0.26	-6.9*	-7	6	-16
CN(C=O)CP(=O)(O)CN1CCCCC1	-7	.	.	7	12	16
Cc1cccc(N2CCN(C(=O)NCc3ccc(Cl)cc3)CC2)c1	-10	1.5	-9.6*	0	5	9
O=C(CSc1nn(-c2ccccc2)c(=S)s1)NC(=O)NCc1ccco1	-14	-1	-3.2	0	2	-10
COc1ccc(Cc2nc3ccc(S(=O)(=O)N4CCOCC4)cc3[nH]2)cc1OC	-7	-0.54	-0.011	3	9	-13
